For one data set, the system named is thrombin ABE I. The note with it: ligand bound to ABE II; cited from earlier work.
Data set [1] concerns the target T1, ProT (prothrombin), pro-ABE I (Homo sapiens, UniProt P00734). Briefly: 1D and 2D 1H,15N-HSQC NMR titration with ProT. The class given is binding. The note with it: [15N]-labeled at F55, K51, E53, D58 and E60; pH 6.5, 25 °C. Put shortly: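 Human plasma prothrombin buffer-exchanged into NMR buffer (25 mM H3PO4, 150 mM NaCl, 0.2 mM EDTA, pH 6.5). 15N-labeled PAR1 peptide held constant at 50 μM while protein was serially diluted from 115 or 150 μM. 1D/2D 1H,15N-HSQC shifts were fitted to a quadratic binding equation for KD, with Monte-Carlo errors assuming 10% dilution error. Titrations were run at least in duplicate.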

Data set [2] addresses T1, ProT (prothrombin), pro-ABE I. The data set is described as follows: 1D proton line broadening with ProT. It is filed as binding. The note with it: NMR buffer pH 6.5, 25 °C. Summed up: (§1)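 Human plasma proteins: prothrombin, and thrombin blocked with PPACK (4:1 PPACK:thrombin, 37 °C, 30 min). Both were exchanged by ultrafiltration into NMR buffer (25 mM H3PO4, 150 mM NaCl, 0.2 mM EDTA, pH 6.5), and concentrations were set by E1%280 (13.8 prothrombin, 18.3 thrombin). Peptide at about 10-fold excess. Peptide 1H spectra were compared with and without enzyme.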

Another data set deals with PPACK-thrombin, ABE I. The data set is described as follows: 1D proton line broadening with PPACK-thrombin. It is filed as binding, human. The note with it: NMR buffer pH 6.5, 25 °C. Put shortly: as §1

Entries after “also recorded” stand apart in the source; their conditions may differ.

Results on three substances are retold here after article PMC6716794 (Biochemistry, 2019).

Take “GpIbα: platelet receptor glycoprotein GpIbα, binds thrombin ABE II”: the “Effect on affinity of thrombomodulin TM456 for thrombin ABE I” value in the data set with thrombin ABE I is “the affinity of thrombomodulin TM456 for ABE I decreases”.

With “PAR1G (49–62, P54G): weak binding PAR1 variant, residues 49–62 with P54G (NDKYEGFWEDEEKN; UniProt P25116 49-62, looked up, fragment P54G)”, the “Binding with pro-ABE I on ProT” value in data set [1] was “very weak binding with pro-ABE I on ProT”. Besides, in data set [2] (830 μM PAR1G with 83 μM ProT), the “1D proton line broadening with ProT (PAR1G)” value is recorded as 1D proton line broadening could still be observed. Also, the “1D proton line broadening with mature thrombin (PAR1G)” value with PPACK-thrombin, ABE I (870 μM PAR1G with 87 μM PPACK-thrombin) is “increased further with the mature thrombin; also recorded: the interactions increased upon formation of mature thrombin”.

“PAR1P (49–62, P54): native PAR1 sequence peptide, residues 49–62, P54 (NDKYEPFWEDEEKN; UniProt P25116 49-62, looked up, fragment)”: in data set [2] (780 μM PAR1P with 59 μM ProT, residues D50, K51, E53, F55, D58, E60), the “1D proton line broadening with ProT (PAR1P)” value is on record as “Substantial amide proton peak broadening; also recorded: moderate interactions with ProT”. Also, the “1D proton line broadening with PPACK-thrombin (PAR1P)” value in the data set with PPACK-thrombin, ABE I (900 μM PAR1P with 97 μM PPACK-thrombin) is given as “increase in line broadening; also recorded: the interactions increased upon formation of mature thrombin”.
